Laboratory results from ChEMBL document CHEMBL1781977, “Design and synthesis of 3,5-diarylisoxazole derivatives as novel class of anti-hyperglycemic and lipid lowering agents” (Bioorg Med Chem, 2009).
The source made the active and inactive calls. The rule behind the calls is not given here.

Key:
[1] = molecular target: T1, Tyrosine-protein phosphatase non-receptor type 1 (Homo sapiens) (UniProt P18031); assay: Inhibition of protein tyrosine phosphatase-1B at 10 uM incubated for 10 mins using pNPP substrate by modified Goldstein method; parameters: Activity: scale not given: the % may be the effect or the level left
T1 sequence (whole entry): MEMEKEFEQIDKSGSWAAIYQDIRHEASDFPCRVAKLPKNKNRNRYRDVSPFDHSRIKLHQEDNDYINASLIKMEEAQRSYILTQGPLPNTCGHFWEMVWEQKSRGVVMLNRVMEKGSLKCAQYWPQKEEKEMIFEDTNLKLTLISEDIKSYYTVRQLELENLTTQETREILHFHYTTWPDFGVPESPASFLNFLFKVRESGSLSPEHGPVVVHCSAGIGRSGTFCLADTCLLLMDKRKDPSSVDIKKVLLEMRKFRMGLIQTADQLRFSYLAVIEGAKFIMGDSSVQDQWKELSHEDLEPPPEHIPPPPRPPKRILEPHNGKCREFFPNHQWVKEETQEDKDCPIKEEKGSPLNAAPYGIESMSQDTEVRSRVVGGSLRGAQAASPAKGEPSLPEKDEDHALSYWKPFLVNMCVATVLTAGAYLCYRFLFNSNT
In short: (§1)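 PTP-1B: compound preincubated 10 min with enzyme, with or without 0.01% Triton X-100. Then 10 mM pNPP in 50 mM HEPES pH 7.0 with 1 mM DTT and 2 mM EDTA, 30 min at 37 °C. Stopped with 0.1 N NaOH; absorbance read at 410 nm. p-Nitrophenolate calculated using ε 1.78 × 10⁴ M⁻¹cm⁻¹. Sodium orthovanadate used as reference.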

Rattus norvegicus [2] = assay: Antihyperglycemic activity in Charles Foster/Wistar albino rat assessed as reduction in blood glucose level at 100 mg/kg, po administered 30 mins before sucrose challenge; format: functional
In short: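 Male Charles Foster/Wistar rats, 160 ± 20 g, fasted 16 h; animals with glucose 60–80 mg/dl used, 5–6 per group. Given 100 mg/kg orally as suspension in 1.0% gum acacia (controls vehicle alone). Sucrose 10.0 g/kg orally 30 min later. Glucometer readings at 30, 60, 90, 120 min. Percent activity derived from AUC of treated versus control groups.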

[3] = molecular target: T2, Tyrosine-protein phosphatase non-receptor type 1 (Homo sapiens, UniProt P18031); assay: Inhibition of protein tyrosine phosphatase-1B at 10 uM incubated for 10 mins using pNPP substrate in absence of Triton X-100 by modified Goldstein method; in short: as §1
T2 sequence (P18031 whole entry): T1 sequence (whole entry)

[4] = molecular target: T2, Tyrosine-protein phosphatase non-receptor type 1; assay: Inhibition of protein tyrosine phosphatase-1B at 10 uM incubated for 10 mins using pNPP substrate in presence of 0.01% Triton X-100 by modified Goldstein method; in short: as §1
Rattus norvegicus [5] = assay: Antihyperglycemic activity against sucrose challenged streptozotocin-induced diabetic Sprague-Dawley albino rat assessed as reduction in blood glucose level at 100 mg/kg, po administered 30 mins before sucrose challenge measured after 24 hrs; format: functional
In short: (§2)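 Male Sprague Dawley rats, 160 ± 20 g, fasted overnight, given streptozotocin 60 mg/kg ip in 100 mM citrate pH 4.5. Rats with glucose 144–270 mg/dl at 48 h count as diabetic, 5–6 per group. Dosed 100 mg/kg orally in 1.0% gum acacia. Sucrose 2.5 g/kg given 30 min later. Glucose read at 30–300 min and 24 h. Non-responders excluded.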

Rattus norvegicus [6] = assay: Antihyperglycemic activity against sucrose challenged streptozotocin-induced diabetic Sprague-Dawley albino rat assessed as reduction in blood glucose level at 100 mg/kg, po administered 30 mins before sucrose challenge measured after 5 hrs; format: functional; in short: as §2
Rattus norvegicus [7] = assay: Antihyperglycemic activity against sucrose challenged streptozotocin-induced diabetic Sprague-Dawley albino rat assessed as reduction in blood glucose level at 25 mg/kg, po administered 30 mins before sucrose challenge; format: functional
In short: (§3)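 Streptozotocin-diabetic Sprague Dawley rats: streptozotocin 60 mg/kg ip in citrate pH 4.5; rats at 144–270 mg/dl after 48 h used. Oral doses of 7.5–100 mg/kg in 1.0% gum acacia, then sucrose 2.5 g/kg. Glucose measured at 30, 60, 90, 120, 180, 240, 300 and 1440 min. ED50 taken from dose response. Mean ± SD, n = 5; Dunnett's test.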

Mus musculus [8] = assay: Antidyslipidemic activity in C57BL/Ks db/db mouse assessed as reduction in plasma triglyceride level at 100 mg/kg, po; format: functional
In short: (§4)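 db/db mice (C57BL/KsBom, 12–18 weeks, 5 male and 5 female) dosed orally at 100 mg/kg in 1.0% gum acacia. Blood collected on day 8 for serum lipids. Mean ± SD, n = 5, against vehicle-treated db/db controls; Dunnett's test.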

Rattus norvegicus [9] = assay: Antihyperglycemic activity against sucrose challenged streptozotocin-induced diabetic Sprague-Dawley albino rat assessed as reduction in blood glucose level at 7.5 mg/kg, po administered 30 mins before sucrose challenge; format: functional; in short: as §3
Mus musculus [10] = species: Mus musculus; assay: Antihyperglycemic activity in C57BL/Ks db/db mouse assessed as reduction in blood glucose level measured after 3 days relative to control; format: functional
Rattus norvegicus [11] = assay: Antihyperglycemic activity against sucrose challenged streptozotocin-induced diabetic Sprague-Dawley albino rat assessed as reduction in blood glucose level administered orally 30 mins before sucrose challenge; format: functional; details: po; in short: as §3
[12] = molecular target: Dipeptidyl peptidase 4 (Homo sapiens) (UniProt P27487); assay: Inhibition of DPP4 assessed as rate of substrate cleavage using Gly-Pro-AMC substrate by spectrofluorometry
In short: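 DPP-IV activity read by fluorescence at 37 °C, excitation 355 nm and emission 460 nm. Initial rate calculated over the first 15 min as increase in fluorescence intensity.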

Rattus norvegicus [13] = assay: Antihyperglycemic activity against sucrose challenged streptozotocin-induced diabetic Sprague-Dawley albino rat assessed as reduction in blood glucose level at 50 mg/kg, po administered 30 mins before sucrose challenge; format: functional; in short: as §3
Rattus norvegicus [14] = assay: Antihyperglycemic activity against sucrose challenged streptozotocin-induced diabetic Sprague-Dawley albino rat assessed as reduction in blood glucose level at 100 mg/kg, po administered 30 mins before sucrose challenge; format: functional; in short: as §2
Mus musculus [15] = assay: Antihyperglycemic activity in C57BL/Ks db/db mouse assessed as reduction in blood glucose level at 100 mg/kg, po measured 6 days post dose by postprandial glucose tolerance test; format: functional; details: 144 h
In short: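 C57BL/KsBom-db mice, 12–18 weeks, 40–50 g, 5 male and 5 female, at 23 °C with 12/12 h light cycle. Treated orally at 100 mg/kg, vehicle 1.0% gum acacia. Day 6 postprandial test: glucose at −0.5 h and 0 h, then at 1, 2, 3, 4 and 6 h after dosing.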

Mus musculus [16] = assay: Antidyslipidemic activity in C57BL/Ks db/db mouse assessed as plasma HDL-cholesterol level at 100 mg/kg, po; format: functional; in short: as §4
Mus musculus [17] = assay: Antihyperglycemic activity in C57BL/Ks db/db mouse assessed as reduction in blood glucose level at 100 mg/kg, po measured 10 days post dose by postprandial glucose tolerance test; format: functional; details: 240 h, in the assay text read “oral glucose tolerance test” for “postprandial glucose tolerance test”
In short: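 db/db mice (C57BL/KsBom, 12–18 weeks, 40–50 g) given 100 mg/kg orally, vehicle 1.0% gum acacia. Day 10 OGTT after overnight fast: glucose at −30 min and drug given, then glucose at 0 min. Glucose 3 g/kg given, with readings at 30, 60, 90 and 120 min.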

Mus musculus [18] = assay: Antidyslipidemic activity in C57BL/Ks db/db mouse assessed as reduction in plasma cholesterol level at 100 mg/kg, po; format: functional; in short: as §4
Rattus norvegicus [19] = assay: Antihyperglycemic activity against sucrose challenged streptozotocin-induced diabetic Sprague-Dawley albino rat assessed as reduction in blood glucose level at 15 mg/kg, po administered 30 mins before sucrose challenge; format: functional; in short: as §3

Chain of Dipeptidyl peptidase 4 (Homo sapiens) (P27487 whole entry, looked up): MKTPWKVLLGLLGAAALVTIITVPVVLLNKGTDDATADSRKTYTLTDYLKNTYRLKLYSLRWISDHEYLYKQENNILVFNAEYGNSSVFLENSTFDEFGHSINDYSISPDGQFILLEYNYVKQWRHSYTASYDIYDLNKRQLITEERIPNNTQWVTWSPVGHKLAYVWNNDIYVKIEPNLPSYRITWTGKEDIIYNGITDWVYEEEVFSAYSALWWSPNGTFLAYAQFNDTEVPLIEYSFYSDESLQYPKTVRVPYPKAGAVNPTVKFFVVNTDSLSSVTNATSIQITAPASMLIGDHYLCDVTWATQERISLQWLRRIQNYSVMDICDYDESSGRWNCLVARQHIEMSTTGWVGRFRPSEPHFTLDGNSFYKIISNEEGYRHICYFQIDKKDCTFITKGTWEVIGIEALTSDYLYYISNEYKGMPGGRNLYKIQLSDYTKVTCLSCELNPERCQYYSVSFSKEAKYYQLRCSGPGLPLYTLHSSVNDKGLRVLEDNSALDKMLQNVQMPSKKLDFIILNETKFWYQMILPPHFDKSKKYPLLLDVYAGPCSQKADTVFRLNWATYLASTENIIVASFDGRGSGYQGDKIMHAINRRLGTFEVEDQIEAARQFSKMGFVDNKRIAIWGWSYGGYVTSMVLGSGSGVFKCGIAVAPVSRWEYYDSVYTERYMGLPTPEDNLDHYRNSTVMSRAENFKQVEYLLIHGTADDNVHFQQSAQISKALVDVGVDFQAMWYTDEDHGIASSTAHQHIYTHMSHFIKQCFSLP

| inhibition [1] | IC50 [3] | IC50 [4] | SMILES | inhibition in vivo at 100 mg/kg (Rattus norvegicus [2]) | inhibition in vivo at 100 mg/kg (Rattus norvegicus [5]) | inhibition in vivo at 100 mg/kg (Rattus norvegicus [6]) | other results |
| --- | --- | --- | --- | --- | --- | --- | --- |
| 9% | 56.8 µM | 56.9 µM | COc1ccc(-c2cc(-c3ccccc3)no2)c(OCCCCl)c1 | 9.24% | – | – | – |
| 82.9% | 2.5 µM | 2.61 µM | COc1ccc(-c2cc(-c3ccccc3)no2)c(OCCN2CCOCC2)c1 | 2.8% | – | – | – |
| 14.4% | 37.3 µM | 37.5 µM | CCCCN(C)CCCOc1cc(OC)ccc1-c1cc(-c2ccccc2)no1 | 15% | 14.2% | 12.6% | – |
| 33.5% | 24.2 µM | 24.3 µM | COc1ccc(-c2cc(-c3ccccc3)no2)c(OCCN(C)C)c1 | 16.8% | 15.9% | 15.3% | – |
| – | 9.1 µM | 9.3 µM | COc1ccc(-c2cc(-c3ccccc3)no2)c(OCC(=O)O)c1 | 11.7% | – | – | Activity [1]: 75.2% |

The remaining lines, values behind:

| SMILES | inhibition [1] | IC50 [3] | IC50 [4] | inhibition in vivo at 100 mg/kg (Rattus norvegicus [2]) | inhibition in vivo at 100 mg/kg (Rattus norvegicus [5]) | inhibition in vivo at 100 mg/kg (Rattus norvegicus [6]) | other results |
| --- | --- | --- | --- | --- | --- | --- | --- |
| COc1ccc(-c2cc(-c3ccccc3)no2)c(O)c1 | 21.8% | 27.5 µM | 27.6 µM | 9.8% | – | – | – |
| COc1ccc(-c2cc(-c3ccccc3)no2)c(OCC(O)CN2CCCCC2)c1 (stereo not drawn) | – | 6.8 µM | 3.31 µM | 17% | 16.8% | 15.8% | Activity [1]: 85.9% |
| CCOC(=O)COc1cc(OC)ccc1-c1cc(-c2ccccc2)no1 | 79.3% | 5.25 µM | 5.35 µM | 10.4% | – | – | – |
| COc1ccc(-c2cc(-c3ccccc3)no2)c(OCCN2CCCC2)c1 | 99.2% | 1.5 µM | 1.51 µM | 36.9% | 28.7% | 27.7% | inhibition in vivo at 25 mg/kg (Rattus norvegicus [7]): 15.2%; inhibition in vivo at 100 mg/kg (Mus musculus [8]): -10.5%; inhibition in vivo at 7.5 mg/kg (Rattus norvegicus [9]): 11.5%; inhibition (INH) (Mus musculus [10]): 22.8%; ED50 (Rattus norvegicus [11]): 54.8 mg/kg; inhibition [12]: inactive; inhibition in vivo at 50 mg/kg (Rattus norvegicus [13]): 18.5%; inhibition in vivo at 100 mg/kg (Rattus norvegicus [14]): 27.7%; inhibition in vivo at 100 mg/kg (Mus musculus [15]): 21.4%; Activity (Mus musculus [16]): 3%; inhibition in vivo at 100 mg/kg (Mus musculus [17]): 21.6%; inhibition in vivo at 100 mg/kg (Mus musculus [18]): -17.6%; inhibition in vivo at 15 mg/kg (Rattus norvegicus [19]): 13.7% |
| Cc1ccc(S(=O)(=O)NC(=O)NN2CC3CCCC3C2)cc1 (stereo not drawn) [GLICLAZIDE] | – | – | – | 44.8% | – | 27.7% | inhibition (INH) (Mus musculus [10]): 17.4% |
| CN(C)C(=N)NC(=N)N [METFORMIN] | – | – | – | 12.9% | 20.2% | – | inhibition (INH) (Mus musculus [10]): 11.2% |
